Source: article PMC10189352 (Molecular Therapy. Nucleic Acids, 2023)

Key:
PDA organoids = test: PDA organoid growth; format: cell-based, mouse; conditions: 24, 48, and 72 h, light microscopy; CellTiter Glo-3D
In short: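 PDA organoids were treated with test compound or DMSO and imaged by light microscopy at 24, 48 and 72 h. Growth was quantified with CellTiter-Glo 3D. Data are shown as mean ± SEM, and p-values came from Student's t test.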

[1] = test system: RNA polymerase II chromatin occupancy; test: RNA Pol II ChIP-seq in murine AML cells; format: cell-based; conditions: BRD4-occupied sites
BRD4 chromatin occupancy = test: BRD4 ChIP-seq in murine AML cells; format: cell-based; conditions: regions enriched with H3K27ac
[2] = test system: BD2 vs BD1 of BET proteins; conditions: approximately; cited from earlier work
MYC = test: Western blot of MYC protein in murine AML cells; format: cell-based; conditions: murine MLL-AF9, Nras^G12D AML cells, 6 h, RVX-208 1 μM, OTX-015 1 μM, candidates 10 μM
In short: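 Whole-cell lysates were prepared after the 6 h treatment and probed for MYC by western blot. DMSO-treated cells were the vehicle control.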

[3] = test system: BRD4 occupancy at e1-e5 Myc enhancers; test: BRD4 ChIP-qPCR at Myc enhancers in murine AML cells; format: cell-based
[4] = test system: murine AML cells (MLL-AF9; Nras^G12D); test: RNA-seq and GSEA in murine AML cells; format: cell-based; conditions: RNA-seq; for mRNA levels of JQ1-rapid target genes (n = 50): relative to DMSO
[5] = test system: human leukemia cell lines; test: Proliferation assay of human leukemia cell lines; format: cell-based; conditions: 48 h, normalized to DMSO-treated cells
In short: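 Human leukemia cell lines were grown with test compound. Proliferation rate was normalised to DMSO-treated cells; n = 3, mean ± SEM.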

human AML cells = test: Methylcellulose-based colony formation of human AML cells; format: cell-based; conditions: semi-solid methylcellulose (Figure 3E)
c-Kit surface expression = test: Flow cytometric analysis of c-Kit in murine AML cells; format: cell-based; conditions: 48 h, flow cytometry
SW-480 cells = test: Colony formation of adherent cancer cells; format: cell-based, human; conditions: dose-dependent; after 5 days of treatment
AsPC-1 cells = test: Colony formation of adherent cancer cells; format: cell-based, human; conditions: dose-dependent; after 5 days of treatment
[6] = test system: murine AML cells expressing Myc cDNA; test: Ectopic Myc cDNA expression rescue in murine AML cells; format: cell-based; conditions: murine AML cells transduced with Myc cDNA MSCV retrovirus
[7] = test system: MLL-AF9;Nras^G12D AML cells; test: Propidium iodide staining of murine AML cells; format: cell-based; conditions: 48 h (Figure 3D)
Hexim1 mRNA = test: RT-qPCR of Hexim1 in murine AML cells; format: cell-based; conditions: 6 h treatment

COc1cc(OC)c2c(=O)[nH]c(-c3cc(C)c(OCCO)c(C)c3)nc2c1 [RVX-208, apabetalone]
PDA organoid growth (PDA organoids): but not RVX-208, attenuated PDA organoid growth
RNA Pol II chromatin binding (ChIP-seq) [1]: negligible
BRD4 chromatin occupancy (ChIP-seq) (BRD4 chromatin occupancy): negligible
stronger binding affinity toward BD2 than BD1 [2]: 10- to 100 fold
MYC protein expression (MYC): only modestly affected MYC protein expression
BRD4 occupancy at e1-e5 Myc enhancers [3]: negligible effect on the BRD4 occupancy at e1-e5
LSC signature genes (GSEA) [4]: insignificant
mRNA levels of JQ1-rapid target genes (n = 50) [4]: downregulated some but not all JQ1-rapid targets

Cc1sc2c(c1C)C(c1ccc(Cl)cc1)=N[C@@H](CC(=O)Nc1ccc(O)cc1)c1nnc(C)n1-2 [OTX-015, birabresib]
anti-proliferative activity in K562, NOMO-1, JURKAT, and HL-60 [5]: minimal sensitivity
anti-proliferative activity in MV4-11, KASUMI-1, MOLM-13, and THP-1 [5]: broad growth-suppressive effect
PDA organoid growth (PDA organoids): attenuated PDA organoid growth
ability to form colonies on methylcellulose (human AML cells): substantially suppressed
c-Kit surface expression (c-Kit surface expression): downregulated c-Kit
MYC protein expression (MYC): downregulated MYC protein levels
clonogenic growth of SW-480 cells (SW-480 cells): markedly inhibit clonogenic growth
clonogenic growth of AsPC-1 cells (AsPC-1 cells): markedly inhibit clonogenic growth
effect of ectopic Myc expression on drug sensitivity [6]: ectopic Myc expression conferred resistance
proliferation of leukemia cells [7]: inhibited the proliferation of leukemia cells
BRD4 occupancy at e1-e5 Myc enhancers [3]: impaired the occupancy of BRD4 at the e1-e5 Myc enhancers
LSC signature genes (GSEA) [4]: significantly suppressed the LSC signature genes
mRNA levels of JQ1-rapid target genes (n = 50) [4]: strongly downregulated all JQ1-rapid targets
expression of genes close to the BBC1115-sensitive 330 regions (GSEA) ([4]; vs DMSO): significantly downregulated
increase of Hexim1 mRNA expression (Hexim1 mRNA): > 20 fold
